Results: ChEMBL document CHEMBL3046016, “Antifeedant and growth inhibitory effects of some neo-clerodane diterpenoids isolated from Clerodendron species (Verbenaceae) on Earias vitella and Spodoptera litura” (2003)

How the values were obtained:
Type in all cases: functional
[1] = tested on: Spodoptera litura; test: Insecticidal activity against adult Spodoptera litura in compound-treated castor leaves assessed as adult emergence at 0.5 ug/cm2 relative to control
[2] = tested on: Spodoptera litura; test: Insecticidal activity against adult Spodoptera litura in compound-treated castor leaves assessed as adult deformity at 0.5 ug/cm2 relative to control
[3] = tested on: Earias vittella; test: Insecticidal activity against pupal stage of Earias vitella assessed as pupal mortality at 0.5 ug/cm3 administered through artificial diet containing Abelmoschus esculentus seed powder (reference value: 8%)
[4] = tested on: Earias vittella; test: Insecticidal activity against adult Earias vitella assessed as adult deformity at 0.5 ug/cm3 administered through artificial diet containing Abelmoschus esculentus seed powder (reference value: 4%)
[5] = tested on: Spodoptera litura; test: Insecticidal activity against female adult Spodoptera litura in compound-treated castor leaves assessed as adult longevity time at 0.5 ug/cm2 (reference value: 10 +/- 0.63 days)
[6] = tested on: Spodoptera litura; test: Insecticidal activity against male adult Spodoptera litura in compound-treated castor leaves assessed as adult longevity time at 0.5 ug/cm2 (reference value: 9.4 +/- 0.48 days)
[7] = tested on: Earias vittella; test: Insecticidal activity against adult Earias vitella assessed as adult emergence at 0.5 ug/cm3 administered through artificial diet containing Abelmoschus esculentus seed powder (reference value: 88%)
[8] = tested on: Earias vittella; test: Insecticidal activity against pupal stage of Earias vitella assessed as pupal weight at 0.5 ug/cm3 administered through artificial diet containing Abelmoschus esculentus seed powder (reference value: 88.2 +/- 4.01 mg)
[9] = tested on: Spodoptera litura; test: Insecticidal activity against third-instar larval stage of Spodoptera litura in compound-treated castor leaves assessed as larval mortality at 0.5 ug/cm2 relative to control
[10] = tested on: Spodoptera litura; test: Insecticidal activity against pupal stage of Spodoptera litura in compound-treated castor leaves assessed as pupal weight at 0.5 ug/cm2 (reference value: 302.4 +/- 5.9 mg)
[11] = tested on: Spodoptera litura; test: Antifeedant activity against third-instar larval stage of Spodoptera litura in compound-treated castor leaves assessed as decrease in diet consumption at 0.5 ug/cm2 after 24 hr by no-choice leaf disk assay relative to acetone-treated control; parameters: scale not given: the % may be the effect or the level left
In short: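 Larvae were reared on castor leaves at 25 ± 2 °C. In a no-choice test, compound in acetone was painted on the abaxial side of castor leaf disks and air-dried. Five freshly molted third-instar larvae, starved 4 h, were placed per Petri dish with wet cotton. There were five replicates. After 24 h, consumed leaf area was read on a leaf area meter. %AF = 100 − (treated/control)×100.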

[12] = tested on: Earias vittella; test: Insecticidal activity against pupal stage of Earias vitella assessed as pupal duration time at 0.5 ug/cm3 administered through artificial diet containing Abelmoschus esculentus seed powder (reference value: 6.4 +/- 0.21 days)
[13] = tested on: Earias vittella; test: Insecticidal activity against female adult Earias vitella assessed as adult longevity time at 0.5 ug/cm3 administered through artificial diet containing Abelmoschus esculentus seed powder (reference value: 8.6 +/- 0.48 days)
[14] = tested on: Earias vittella; test: Insecticidal activity against third-instar larval stage of Earias vitella assessed as total larval duration time at 0.5 ug/cm3 administered through artificial diet containing Abelmoschus esculentus seed powder (reference value: 8.2 +/- 0.48 days)
[15] = tested on: Earias vittella; test: Insecticidal activity against male adult Earias vitella assessed as adult longevity time at 0.5 ug/cm3 administered through artificial diet containing Abelmoschus esculentus seed powder (reference value: 8.2 +/- 0.4 days)
[16] = tested on: Earias vittella; test: Insecticidal activity against third-instar larval stage of Earias vitella assessed as larval mortality at 0.5 ug/cm3 administered through artificial diet containing Abelmoschus esculentus seed powder (reference value: 4%)
[17] = tested on: Spodoptera litura; test: Insecticidal activity against pupal stage of Spodoptera litura in compound-treated castor leaves assessed as pupal duration time at 0.5 ug/cm2 (reference value: 9.2 +/- 0.74 days)
[18] = tested on: Spodoptera litura; test: Insecticidal activity against pupal stage of Spodoptera litura in compound-treated castor leaves assessed as pupal mortality at 0.5 ug/cm2 relative to control
[19] = tested on: Spodoptera litura; test: Insecticidal activity against third-instar larval stage of Spodoptera litura in compound-treated castor leaves assessed as total larval duration time at 0.5 ug/cm2 (reference value: 12.4 +/- 0.48 days)
[20] = tested on: Earias vittella; test: Antifeedant activity against third-instar larval stage of Earias vitella assessed as decrease in diet consumption at 0.5 ug/cm3 administered through artificial diet containing Abelmoschus esculentus seed powder after 24 hr relative to acetone-treated control; parameters: scale not given: the % may be the effect or the level left
In short: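 Artificial diet was modified Klein medium with bhendi (Abelmoschus esculentus) seed powder in place of alfalfa. Compound in acetone was mixed into bhendi meal 12 h before diet preparation so the solvent evaporated. One 3 g diet cube was given to five freshly molted third-instar larvae in a muslin-covered container. After 24 h the cubes were weighed. %AF = 100 − (treated/control)×100.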

C/C=C(\C)C(=O)O[C@H]1C[C@@H](OC(C)=O)[C@@]2(C(=O)OC)CO[C@H]3[C@@H](O)[C@@](C)([C@]45O[C@@]4(C)[C@@H]4C[C@H]5O[C@@H]5OC=C[C@@]54O)[C@H]4[C@]1(CO[C@]4(O)C(=O)OC)[C@@H]32 [AZADIRACHTIN A]
Activity [1]: 42.8%
Activity [2]: 28.5%
mortality [3]: 37.5%
Activity [4]: 25%
Time [5]: 7 days
Time [6]: 7.2 days
Activity [7]: 37%
Activity [8]: 59.2 mg
mortality at 0.5 µg/cm2 [9]: 78%
Activity [10]: 247.2 mg
Activity [11]: 79.2%
Time [12]: 8.4 days
Time [13]: 6.8 days
Time [14]: 11 days
Time [15]: 6.6 days
mortality [16]: 68%
Time [17]: 11 days
mortality at 0.5 µg/cm2 [18]: 28%
Time [19]: 13.9 days
Activity [20]: 79.2%
